From ChEMBL document CHEMBL1221233, “4''-O-(omega-Quinolylamino-alkylamino)propionyl derivatives of selected macrolides with the activity against the key erythromycin resistant respiratory pathogens” (2010)
Converted amounts (≈) assume the structure as drawn.

Legend:
Type in all cases: functional
[1] = system: Staphylococcus aureus; test: Antibacterial activity against efflux-mediated macrolide-resistance Staphylococcus aureus PK1 by broth microdilution method
Outline: (§1)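 Staphylococci were grown on Mueller-Hinton agar and then tested by CLSI-guideline broth microdilution against two-fold serial dilutions of compound. The result was recorded as the minimum inhibitory concentration.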

[2] = system: Streptococcus pyogenes; test: Antibacterial activity against efflux-mediated macrolide-resistance Streptococcus pyogenes 2 Finland by broth microdilution method
Outline: (§2)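 MIC by CLSI broth microdilution. In the streptococcal medium, 5% horse serum replaced lysed blood. Compounds were tested as two-fold serial dilutions. Strains were first grown on Columbia agar with 5% sheep blood. The MIC was read as the lowest concentration inhibiting growth.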

[3] = system: Streptococcus pyogenes; test: Antibacterial activity against constitutive MLS resistance sStreptococcus pyogenes 166 GR-Micro by broth microdilution method; outline: as §2
[4] = system: Streptococcus pneumoniae; test: Antibacterial activity against constitutive MLS resistance Streptococcus pneumoniae 58 by broth microdilution method; outline: as §2
[5] = system: Streptococcus pneumoniae; test: Antibacterial activity against inducible resistance to macrolide and constitutive resistance to lincosamide Streptococcus pneumoniae 134 GR M by broth microdilution method; outline: as §2
[6] = system: Staphylococcus aureus; test: Antibacterial activity against inducible resistance to macrolide, licosamide and streptogramin Staphylococcus aureus 90256 by broth microdilution method; outline: as §1
[7] = system: Streptococcus pneumoniae; test: Antibacterial activity against efflux-mediated macrolide-resistance Streptococcus pneumoniae Ci137 by broth microdilution method; outline: as §2
[8] = system: Haemophilus influenzae; test: Antibacterial activity against Haemophilus influenzae ATCC 49247 by broth microdilution method
Outline: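 MIC by broth microdilution following CLSI guidelines, expressed in units of lg/mL. Twofold dilutions prepared in 96-well plates. H. influenzae grown on Mueller-Hinton chocolate agar before testing.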

Row | Structure (SMILES) | MIC [1] [µg/mL] | MIC [2] [µg/mL] | MIC [3] [µg/mL] | MIC [4] [µg/mL] | MIC [5] [µg/mL] | MIC [6] [µg/mL] | MIC [7] [µg/mL] | MIC [8] [µg/mL]
1 | CC[C@H]1OC(=O)[C@H](C)[C@@H](O[C@H]2C[C@@](C)(OC)[C@@H](OC(=O)CCNCCNc3cc4c(cc3F)c(=O)c(C(=O)O)cn4C3CC3)[C@H](C)O2)[C@H](C)[C@@H](O[C@@H]2O[C@H](C)C[C@H](N(C)C)[C@H]2O)[C@](C)(O)C[C@@H](C)C(=O)[C@H](C)[C@@H](O)[C@]1(C)O | 0.5 (≈ 0.457 µM) | ≤ 0.125 | 0.5 (≈ 0.457 µM) | ≤ 0.125 | 0.25 (≈ 0.229 µM) | 4 (≈ 3.66 µM) | ≤ 0.125 | 8 (≈ 7.32 µM)
2 | CC[C@H]1OC(=O)[C@H](C)[C@@H](O[C@H]2C[C@@](C)(OC)[C@@H](OC(=O)CCNCCCCNc3cc4c(cc3F)c(=O)c(C(=O)O)cn4C3CC3)[C@H](C)O2)[C@H](C)[C@@H](O[C@@H]2O[C@H](C)C[C@H](N(C)C)[C@H]2O)[C@](C)(O)C[C@@H](C)C(=O)[C@H](C)[C@@H](O)[C@]1(C)O | 2 (≈ 1.78 µM) | ≤ 0.125 | 8 (≈ 7.13 µM) | 8 (≈ 7.13 µM) | 2 (≈ 1.78 µM) | > 64 | ≤ 0.125 | 2 (≈ 1.78 µM)
3 | CC[C@H]1OC(=O)[C@H](C)[C@@H](O[C@H]2C[C@@](C)(OC)[C@@H](OC(=O)CCNCCNc3cc4c(=O)c(C(=O)O)cn(C5CC5)c4cc3Cl)[C@H](C)O2)[C@H](C)[C@@H](O[C@@H]2O[C@H](C)C[C@H](N(C)C)[C@H]2O)[C@](C)(O)C[C@@H](C)C(=O)[C@H](C)[C@@H](O)[C@]1(C)O | 0.5 (≈ 0.451 µM) | ≤ 0.125 | ≤ 0.125 | ≤ 0.125 | ≤ 0.125 | 4 (≈ 3.6 µM) | ≤ 0.125 | 2 (≈ 1.8 µM)
4 | CC[C@H]1OC(=O)[C@H](C)[C@@H](O[C@H]2C[C@@](C)(OC)[C@@H](OC(=O)CCNCCNc3ccc4c(c3)c(=O)c(C(=O)O)cn4C3CC3)[C@H](C)O2)[C@H](C)[C@@H](O[C@@H]2O[C@H](C)C[C@H](N(C)C)[C@H]2O)[C@](C)(O)C[C@@H](C)C(=O)[C@H](C)[C@@H](O)[C@]1(C)O | 8 (≈ 7.44 µM) | ≤ 0.125 | ≤ 0.125 | ≤ 0.125 | ≤ 0.125 | 4 (≈ 3.72 µM) | ≤ 0.125 | 1 (≈ 0.93 µM)
5 | CC[C@H]1OC(=O)[C@H](C)[C@@H](O[C@H]2C[C@@](C)(OC)[C@@H](OC(=O)CCNCCCNc3cc4c(cc3F)c(=O)c(C(=O)O)cn4C3CC3)[C@H](C)O2)[C@H](C)[C@@H](O[C@@H]2O[C@H](C)C[C@H](N(C)C)[C@H]2O)[C@](C)(O)C[C@@H](C)C(=O)[C@H](C)[C@@H](O)[C@]1(C)O | 1 (≈ 0.903 µM) | ≤ 0.125 | 2 (≈ 1.81 µM) | 0.25 (≈ 0.226 µM) | 2 (≈ 1.81 µM) | 64 (≈ 57.8 µM) | ≤ 0.125 | 8 (≈ 7.22 µM)
6 | CC[C@H]1OC(=O)[C@H](C)[C@@H](O[C@H]2C[C@@](C)(OC)[C@@H](OC(=O)CCNCCNc3cc4c(=O)c(C(=O)OC)cn(C5CC5)c4cc3Cl)[C@H](C)O2)[C@H](C)[C@@H](O[C@@H]2O[C@H](C)C[C@H](N(C)C)[C@H]2O)[C@](C)(O)C[C@@H](C)C(=O)[C@H](C)[C@@H](O)[C@]1(C)O | 16 (≈ 14.2 µM) | ≤ 0.125 | 0.125 (≈ 0.111 µM) | ≤ 0.125 | ≤ 0.125 | > 64 | ≤ 0.125 | 2 (≈ 1.78 µM)
7 | CC[C@H]1OC(=O)[C@H](C)[C@@H](O[C@H]2C[C@@](C)(OC)[C@@H](OC(=O)CCNCCNc3ccc4c(=O)c(C(=O)O)cn(C)c4c3)[C@H](C)O2)[C@H](C)[C@@H](O[C@@H]2O[C@H](C)C[C@H](N(C)C)[C@H]2O)[C@](C)(O)C[C@@H](C)C(=O)[C@H](C)[C@@H](O)[C@]1(C)O | 1 (≈ 0.953 µM) | 1 (≈ 0.953 µM) | ≤ 0.125 | ≤ 0.125 | ≤ 0.125 | 4 (≈ 3.81 µM) | ≤ 0.125 | 8 (≈ 7.62 µM)
8 | CC[C@H]1OC(=O)[C@H](C)[C@@H](O[C@H]2C[C@@](C)(OC)[C@@H](OC(=O)CCNCCNc3ccc4c(=O)c(C(=O)O)cn(CC)c4c3)[C@H](C)O2)[C@H](C)[C@@H](O[C@@H]2O[C@H](C)C[C@H](N(C)C)[C@H]2O)[C@](C)(O)C[C@@H](C)C(=O)[C@H](C)[C@@H](O)[C@]1(C)O | 0.5 (≈ 0.47 µM) | ≤ 0.125 | ≤ 0.125 | ≤ 0.125 | ≤ 0.125 | 1 (≈ 0.94 µM) | ≤ 0.125 | 2 (≈ 1.88 µM)
9 | CC[C@H]1OC(=O)[C@H](C)[C@@H](O[C@H]2C[C@@](C)(OC)[C@@H](OC(=O)CCNCCNc3ccc4c(=O)c(C(=O)O)cn(C5CC5)c4c3)[C@H](C)O2)[C@H](C)[C@@H](O[C@@H]2O[C@H](C)C[C@H](N(C)C)[C@H]2O)[C@](C)(O)C[C@@H](C)C(=O)[C@H](C)[C@@H](O)[C@]1(C)O | 8 (≈ 7.44 µM) | ≤ 0.125 | ≤ 0.125 | ≤ 0.125 | ≤ 0.125 | 8 (≈ 7.44 µM) | ≤ 0.125 | 2 (≈ 1.86 µM)
10 | CC[C@H]1OC(=O)[C@H](C)[C@@H](O[C@H]2C[C@@](C)(OC)[C@@H](OC(=O)CCNCCCCNc3ccc4c(=O)c(C(=O)O)cn(C)c4c3)[C@H](C)O2)[C@H](C)[C@@H](O[C@@H]2O[C@H](C)C[C@H](N(C)C)[C@H]2O)[C@](C)(O)C[C@@H](C)C(=O)[C@H](C)[C@@H](O)[C@]1(C)O | 4 (≈ 3.71 µM) | 0.25 (≈ 0.232 µM) | 16 (≈ 14.9 µM) | 4 (≈ 3.71 µM) | 2 (≈ 1.86 µM) | > 32 | 4 (≈ 3.71 µM) | > 32
11 | CC[C@H]1OC(=O)[C@H](C)[C@@H](O[C@H]2C[C@@](C)(OC)[C@@H](OC(=O)CCNCCNc3ccc4c(=O)c(C(=O)O)cn(C)c4c3)[C@H](C)O2)[C@H](C)[C@@H](O[C@@H]2O[C@H](C)C[C@H](N(C)C)[C@H]2O)[C@](C)(O)C[C@@H](C)CN(C)[C@H](C)[C@@H](O)[C@]1(C)O | 2 (≈ 1.88 µM) | ≤ 0.125 | ≤ 0.125 | ≤ 0.125 | ≤ 0.125 | 4 (≈ 3.76 µM) | ≤ 0.125 | 8 (≈ 7.52 µM)
12 | CC[C@H]1OC(=O)[C@H](C)[C@@H](O[C@H]2C[C@@](C)(OC)[C@@H](OC(=O)CCNCCNc3ccc4c(=O)c(C(=O)O)cn(CC)c4c3)[C@H](C)O2)[C@H](C)[C@@H](O[C@@H]2O[C@H](C)C[C@H](N(C)C)[C@H]2O)[C@](C)(O)C[C@@H](C)CN(C)[C@H](C)[C@@H](O)[C@]1(C)O | 2 (≈ 1.85 µM) | ≤ 0.125 | ≤ 0.125 | ≤ 0.125 | ≤ 0.125 | 4 (≈ 3.71 µM) | ≤ 0.125 | 4 (≈ 3.71 µM)
13 | CC[C@H]1OC(=O)[C@H](C)[C@@H](O[C@H]2C[C@@](C)(OC)[C@@H](OC(=O)CCNCCNc3ccc4c(=O)c(C(=O)O)cn(C5CC5)c4c3)[C@H](C)O2)[C@H](C)[C@@H](O[C@@H]2O[C@H](C)C[C@H](N(C)C)[C@H]2O)[C@](C)(O)C[C@@H](C)CN(C)[C@H](C)[C@@H](O)[C@]1(C)O | 1 (≈ 0.917 µM) | ≤ 0.125 | ≤ 0.125 | ≤ 0.125 | ≤ 0.125 | 2 (≈ 1.83 µM) | ≤ 0.125 | 4 (≈ 3.67 µM)
14 | CC[C@H]1OC(=O)[C@H](C)[C@@H](O[C@H]2C[C@@](C)(OC)[C@@H](OC(=O)CCNCCNc3ccc4c(=O)c(C(=O)O)cn(C)c4c3)[C@H](C)O2)[C@H](C)[C@@H](O[C@@H]2O[C@H](C)C[C@H](N(C)C)[C@H]2O)[C@](C)(O)C[C@@H](C)NC(=O)[C@H](C)[C@@H](O)[C@]1(C)O | 4 (≈ 3.76 µM) | 2 (≈ 1.88 µM) | 0.5 (≈ 0.47 µM) | 1 (≈ 0.94 µM) | 1 (≈ 0.94 µM) | 32 (≈ 30.1 µM) | 1 (≈ 0.94 µM) | 16 (≈ 15 µM)
15 | CC[C@H]1OC(=O)[C@H](C)[C@@H](O[C@H]2C[C@@](C)(OC)[C@@H](OC(=O)CCNCCNc3ccc4c(=O)c(C(=O)O)cn(C5CC5)c4c3)[C@H](C)O2)[C@H](C)[C@@H](O[C@@H]2O[C@H](C)C[C@H](N(C)C)[C@H]2O)[C@](C)(O)C[C@@H](C)NC(=O)[C@H](C)[C@@H](O)[C@]1(C)O | 64 (≈ 58.7 µM) | ≤ 0.125 | 32 (≈ 29.3 µM) | 32 (≈ 29.3 µM) | 64 (≈ 58.7 µM) | 64 (≈ 58.7 µM) | ≤ 0.125 | 8 (≈ 7.34 µM)
16 | CC[C@H]1OC(=O)[C@H](C)[C@@H](O[C@H]2C[C@@](C)(OC)[C@@H](OC(=O)CCNCCCCNc3ccc4c(=O)c(C(=O)O)cn(C)c4c3)[C@H](C)O2)[C@H](C)[C@@H](O[C@@H]2O[C@H](C)C[C@H](N(C)C)[C@H]2O)[C@](C)(O)C[C@@H](C)NC(=O)[C@H](C)[C@@H](O)[C@]1(C)O | 16 (≈ 14.6 µM) | 8 (≈ 7.32 µM) | 32 (≈ 29.3 µM) | 32 (≈ 29.3 µM) | 16 (≈ 14.6 µM) | > 32 | 4 (≈ 3.66 µM) | > 32
17 | CC[C@H]1OC(=O)[C@H](C)[C@@H](O[C@H]2C[C@@](C)(OC)[C@@H](OC(=O)CCNCCCCNc3ccc4c(=O)c(C(=O)O)cn(CC)c4c3)[C@H](C)O2)[C@H](C)[C@@H](O[C@@H]2O[C@H](C)C[C@H](N(C)C)[C@H]2O)[C@](C)(O)C[C@@H](C)NC(=O)[C@H](C)[C@@H](O)[C@]1(C)O | 8 (≈ 7.23 µM) | 8 (≈ 7.23 µM) | 32 (≈ 28.9 µM) | 16 (≈ 14.5 µM) | 8 (≈ 7.23 µM) | > 32 | 2 (≈ 1.81 µM) | > 32
